From ChEMBL document CHEMBL4818983, “Structure-activity relationship and hypoglycemic activity of tricyclic matrines with advantage of treating diabetic nephropathy” (Eur J Med Chem, 2020)

System: HepG2
Assay: Increase in glucose consumption in human HepG2 cells assessed as Gx/GDMSO ratio at 25 uM by glucose oxidase assay
Format: functional
Method in brief: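 HepG2 glucose consumption screen. Test compounds at 25 μM, metformin at 5 mM. Activity expressed as ratio of glucose consumption to DMSO-treated cells (Gx/G_DMSO).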

Row | SMILES | Ratio
1 | CNc1nnc(CCC[C@@H]2[C@H]3CCCN4CCC[C@@H](CN2S(=O)(=O)c2cccc(C(F)(F)F)c2)[C@@H]34)s1 | 0.86
2 | COC(=O)CCC[C@@H]1[C@H]2CCCN3CCC[C@H](CN1S(=O)(=O)c1ccc(C)cc1)[C@@H]23 | 1.14
3 | O=C(O)C[C@@H]1[C@H]2CCCN3CCC[C@@H](CN1S(=O)(=O)c1cccc(C(F)(F)F)c1)[C@@H]23 | 1.06
4 | COC(=O)CCC[C@@H]1[C@H]2CCCN3CCC[C@H](CN1S(=O)(=O)c1cccc(C(F)(F)F)c1)[C@@H]23 | 1.21
5 | CCNc1nnc(CCC[C@@H]2[C@H]3CCCN4CCC[C@@H](CN2S(=O)(=O)c2ccc(C)cc2)[C@@H]34)s1 | 0.79
6 | O=C(O)CCC[C@@H]1[C@H]2CCCN3CCC[C@H](CN1S(=O)(=O)c1cccc(C(F)(F)F)c1)[C@@H]23 | 1.16
7 | CCCC[C@@H]1[C@H]2CCCN3CCC[C@H](CN1S(=O)(=O)c1cccc(C(F)(F)F)c1)[C@@H]23 | 1.2
8 | Cc1ccc(S(=O)(=O)N2C[C@@H]3CCCN4CCC[C@@H]([C@H]34)[C@H]2CCCCO)cc1 | 1.16
9 | CCCC[C@@H]1[C@H]2CCCN3CCC[C@@H](CN1S(=O)(=O)c1ccc(C)cc1)[C@@H]23 | 1.03
10 | CCCC[C@@H]1[C@H]2CCCN3CCC[C@@H](CN1C(=O)Nc1ccc(C(F)(F)F)cc1)[C@@H]23 | 1.08
11 | O=S(=O)(c1ccc(C(F)(F)F)cc1)N1C[C@H]2CCCN3CCC[C@@H]([C@H]23)[C@H]1CCCCO | 1.06
12 | Nc1nnc(CCC[C@@H]2[C@H]3CCCN4CCC[C@@H](CN2S(=O)(=O)c2cccc(C(F)(F)F)c2)[C@@H]34)o1 | 1.34
13 | O=C1C=CC[C@@H]2[C@H]3CCCN4CCC[C@@H](CN12)[C@@H]34 [SOPHOCARPINE] | 1.11
14 | CCCC[C@@H]1[C@H]2CCCN3CCC[C@@H](CN1C(=O)Nc1c(C)cccc1C)[C@@H]23 | 1.14
15 | Nc1nnc(CCC[C@@H]2[C@H]3CCCN4CCC[C@@H](CN2S(=O)(=O)c2cccc(C(F)(F)F)c2)[C@@H]34)s1 | 1.04
16 | O=C(O)CCC[C@@H]1[C@H]2CCCN3CCC[C@@H](CN1S(=O)(=O)c1ccc(C(F)(F)F)cc1)[C@@H]23 | 1.03
17 | CCCC[C@@H]1[C@H]2CCCN3CCC[C@@H](CN1C(=O)Nc1cccc(C)c1)[C@@H]23 | 1.32
18 | O=C(O)CCC[C@@H]1[C@H]2CCCN3CCC[C@H](CN1S(=O)(=O)c1ccc(C(F)(F)F)cc1)[C@@H]23 | 0.99
19 | CCCC[C@@H]1[C@H]2CCCN3CCC[C@@H](CN1C(=O)Nc1ccc(F)cc1)[C@@H]23 | 1.02
20 | CCCC[C@@H]1[C@H]2CCCN3CCC[C@@H](CN1S(=O)(=O)c1ccccc1C(F)(F)F)[C@@H]23 | 1.01
21 | CN(C)c1nnc(CCC[C@@H]2[C@H]3CCCN4CCC[C@@H](CN2S(=O)(=O)c2cccc(C(F)(F)F)c2)[C@@H]34)s1 | 0.97
22 | CC[C@@H]1[C@H]2CCCN3CCC[C@@H](CN1S(=O)(=O)c1ccccc1C(F)(F)F)[C@@H]23 | 1.26

Row | SMILES | Ratio
23 | CCCC[C@@H]1[C@H]2CCCN3CCC[C@@H](CN1C(=O)Nc1ccccc1C)[C@@H]23 | 1.3
24 | CC(=O)Nc1nnc(CCC[C@@H]2[C@H]3CCCN4CCC[C@@H](CN2S(=O)(=O)c2cccc(C(F)(F)F)c2)[C@@H]34)s1 | 0.89
25 | CCCC[C@@H]1[C@H]2CCCN3CCC[C@@H](CN1C(=O)Nc1cccc(C(F)(F)F)c1)[C@@H]23 | 1
26 | CCCC[C@@H]1[C@H]2CCCN3CCC[C@@H](CN1C(=O)Nc1ccc(OC(F)(F)F)cc1)[C@@H]23 | 1.07
27 | O=S(=O)(c1ccccc1C(F)(F)F)N1C[C@H]2CCCN3CCC[C@@H]([C@H]23)[C@H]1CCCCO | 1.24
28 | O=C1CCC[C@@H]2[C@H]3CCCN4CCC[C@H](CN12)[C@@H]34 [SOPHORIDINE] | 1.22
29 | CCCC[C@@H]1[C@H]2CCCN3CCC[C@@H](CN1C(=O)Nc1ccc(C)cc1)[C@@H]23 | 1.04
30 | CCCC[C@@H]1[C@H]2CCCN3CCC[C@H](CN1S(=O)(=O)c1ccc(C(F)(F)F)cc1)[C@@H]23 | 1.17
31 | CCCC[C@@H]1[C@H]2CCCN3CCC[C@H](CN1S(=O)(=O)c1ccc(C)cc1)[C@@H]23 | 1.07
32 | O=C1CCC[C@@H]2[C@H]3CCCN4CCC[C@@H](CN12)[C@@H]34 [MATRINE] | 1.26
33 | CCCC[C@@H]1[C@H]2CCCN3CCC[C@@H](CN1C(=O)Nc1ccccc1C(F)(F)F)[C@@H]23 | 1.03
34 | COC(=O)CCC[C@@H]1[C@H]2CCCN3CCC[C@H](CN1S(=O)(=O)c1ccccc1C(F)(F)F)[C@@H]23 | 1.23
35 | Cc1ccc(S(=O)(=O)N2C[C@H]3CCCN4CCC[C@@H]([C@H]34)[C@H]2CCCCO)cc1 | 1.12
36 | Nc1nnc(CCC[C@@H]2[C@H]3CCCN4CCC[C@@H](CN2S(=O)(=O)c2ccc(C(F)(F)F)cc2)[C@@H]34)o1 | 1.18
37 | COC(=O)CCC[C@@H]1[C@H]2CCCN3CCC[C@H](CN1S(=O)(=O)c1ccc(C(F)(F)F)cc1)[C@@H]23 | 1.13
38 | O=S(=O)(c1cccc(C(F)(F)F)c1)N1C[C@H]2CCCN3CCC[C@@H]([C@H]23)[C@H]1CCCCO | 1.25
39 | O=S(=O)(c1ccc(C(F)(F)F)cc1)N1C[C@@H]2CCCN3CCC[C@@H]([C@H]23)[C@H]1CCCCN=C=S | 1.02
40 | CCCC[C@@H]1[C@H]2CCCN3CCC[C@H](CN1S(=O)(=O)c1ccccc1C(F)(F)F)[C@@H]23 | 1.26
41 | Cc1ccc(S(=O)(=O)N2C[C@@H]3CCCN4CCC[C@@H]([C@H]34)[C@H]2CCCC(=O)O)cc1 | 0.87
42 | CC[C@@H]1[C@H]2CCCN3CCC[C@@H](CN1S(=O)(=O)c1ccc(C(F)(F)F)cc1)[C@@H]23 | 1.32
43 | O=S(=O)(c1ccc(C(F)(F)F)cc1)N1C[C@@H]2CCCN3CCC[C@@H]([C@H]23)[C@H]1CCCCO | 1.04
44 | O=C(O)CCC[C@@H]1[C@H]2CCCN3CCC[C@H](CN1S(=O)(=O)c1ccccc1C(F)(F)F)[C@@H]23 | 1.12
